In ChEMBL document CHEMBL4513216, “Probing the Open Global Health Chemical Diversity Library for Multistage-Active Starting Points for Next-Generation Antimalarials” (ACS Infect Dis, 2020):

Experiment: Toxicity liver stage against HepG2, at 10uM
Format: cell-based
Design: test concentration 10 uM, cell line HepG2-A16-CD81EGFP
Settings: human, HepG2-A16-CD81EGFP cells; read-out: INHIBITION
Method in brief: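 Uninfected HepG2-A16-CD81EGFP cells, 3 × 10^3 per well, 1536-well, plated on prespotted compound at 10 μM final, parasite-free screening media added to match infected plates; puromycin 10 μM positive, DMSO 0.5% negative; run in parallel with 48 h PbLuc assay at 37 °C, 5% CO2; viability by CellTiter-Glo luminescence, normalized to controls.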

| Compound | cytotoxicity at 10 µM [%] |
| --- | --- |
| O=C(c1ccco1)N1CCC2(CC1)CCN(c1ncccn1)CC2 | 4.59 |
| COCc1cc(C[C@@H]2CC[C@H](O)[C@@H](CN(CC(C)C)CC(C)C)O2)no1 | 0.169 |
| O=C(c1cccnc1)N1C[C@@H]2OCC(=O)N(Cc3cccnc3)[C@@H]2C1 | 2.08 |
| CC(=O)N1CCC(N2CCN3C(=O)N(Cc4ccccn4)C[C@H]3C2)CC1 | 2.26 |
| CC(C)N[C@@H]1CO[C@H](CNC(=O)c2cccs2)[C@H]1O | -3.65 |
| O=C(O)C[C@@H]1CCN(C(=O)C2CCCC2)C[C@@H]1CCN1CCCCC1 | -6.51 |
| COc1c[nH]c(C(=O)Nc2nc(C)cs2)cc1=O | -44.4 |
| COCCn1/c(=N\C(=O)CN(C)S(C)(=O)=O)sc2cc(Cl)ccc21 | -13.7 |
| O=C(Nc1cc(N2CCOCC2)ncn1)c1cnccn1 | -3.45 |
| CCc1c(C)nc2n(c1=O)CC(C(=O)Nc1sccc1C(=O)OC)CS2 (centres undefined) | 3.24 |
| CC(=O)N1C[C@@H]2C(=O)N(C)C3(CCN(C(=O)C(C)C)CC3)[C@@H]2C1 | 0.434 |
| CCN1C(=O)[C@H]2CN(Cc3cccnc3)C[C@H]2C12CCN(C(C)=O)CC2 | -1.8 |
| COc1ccc(C[C@H]2CN(C(=O)c3ccn(C)n3)CC[C@H]2OC)cc1 | 5.12 |
| O=C(C1CCOC1)N1CCC2(CCCNC2)CC1 (centres undefined) | -1.74 |
| O=C(c1ccsc1)N1CCC2(CCN2Cc2ccc(F)cc2)C1 (centres undefined) | -144 |
| O=C(c1c2c(N3CCOCC3)ncnc2n2ccccc12)N1CCCC1 | -1.52 |
| O=C1CC2(CCN(c3nncs3)C2)CN1c1ccc2c(c1)OCCO2 (centres undefined) | 6.66 |
| O=C(c1ccco1)N1CC[C@H]2C[C@@H](c3nccs3)O[C@@H]2C1 | 0.428 |
| O=C(CCn1ccc2ccc(Br)cc21)/N=c1\[nH]nc(C2CCCO2)s1 (centres undefined) | -9.46 |
| COCCNC(=O)Cn1nc(C(C)C)c2cnn(C(C)(C)C)c2c1=O | -21.9 |
| CCc1c(C)nc2n(c1=O)CC(C(=O)Nc1ccccc1F)CS2 (centres undefined) | 1.57 |
| Cc1nn(CC(=O)N2CCN(c3ccc(F)cc3)CC2)c(C)c1Cl | 6.87 |

| Compound | cytotoxicity at 10 µM [%] |
| --- | --- |
| Cc1cc(C(=O)NCc2cnn(C)c2C)nc(N2CCCCCC2)n1 | 2.01 |
| COC(=O)CCn1ccc(=O)c2ccc(OC)cc21 | 17.1 |
| CC(C)N1CCCC1c1cc(C(F)(F)F)[nH]n1 (centres undefined) | 0.171 |
| COc1cc2cc3c(nc2cc1OC)OCCN(CC1CC1)C3 | 5.37 |
| COc1c(C)cnc(CN2CCn3c(C)nnc3C2)c1C | -4.97 |
| Cn1cnc2c1CCN(CC(=O)NC1CCCCNC1=O)C2 (centres undefined) | -5.97 |
| CNS(=O)(=O)CC(=O)N1CCC(c2ccc(F)c(F)c2)CC1 | 0.696 |
| CCS(=O)(=O)NCCNC(C)(C)c1nc(C)cs1 | -0.396 |
| N#CCCN(C(=O)CCc1cscn1)c1ccc2c(c1)OCCO2 | -2.12 |
| COCC(=O)N(CCC(=O)OC)CC1CCCO1 (centres undefined) | 1.74 |
| Cn1nc2c(cc1=O)CN(Cc1nc(-c3ccoc3)no1)CC2 | 7.72 |
| CCOC(=O)NCCNC(=O)c1cc2ccccc2nc1N1CCCC1 | -7.74 |
| CC(C)(C)C(Cn1ccnc1)NC(=O)NCc1ccco1 (centres undefined) | -1.85 |
| CS(=O)(=O)NCCNC(=O)NC1(c2ccc(Cl)cc2)CCC1 | -2.48 |
| N#Cc1ccc(SCCCO)c(F)c1 | 5.11 |
| N#Cc1cccc(OCCN2CCCC(c3noc(C4CC4)n3)C2)c1 (centres undefined) | -0.276 |
| COc1ccnc(N2CCN(C(=O)c3cscn3)CC2)n1 | 0.883 |
| CN(Cc1noc(C2CC2)n1)CC1CCN(CCO)CC1 | -3.96 |
| COC(=O)c1ccccc1S(=O)(=O)NC(=O)c1cccc2c1OCCO2 | -12.5 |
| CC(CN1CCOCC1)NC(=O)NCc1ccoc1 (centres undefined) | -5.52 |
| COc1ccc2cccc(CC(=O)NCCCc3n[nH]c(C)n3)c2c1 | -2.11 |
| COCCN(Cc1cnn(C)c1)Cc1ccc(C)o1 | -0.0972 |

| Compound | cytotoxicity at 10 µM [%] |
| --- | --- |
| Cc1nnc(CN(C)CCCOc2cccc(Cl)c2)o1 | 2.51 |
| O=C(CN1CCCS(=O)(=O)CC1)NCc1ccccc1F | 3.76 |
| O=C(NCc1nc2cc(F)ccc2[nH]1)c1ccc[nH]1 | 11.9 |
| CC(C)CNC(=O)c1[nH]nc(C2CC2)c1Br | 2.71 |
| Cc1cccc(C(C)CNC(=O)N2CCOCC3(CCOCC3)C2)c1 (centres undefined) | 8.84 |
| CC(C)(C)C(O)CN1CCN(CC(=O)NC2CCOCC2)CC1 (centres undefined) | -8.06 |
| CC(C)(C)c1nc(CNC(=O)N2CCc3ccccc3C2CO)no1 (centres undefined) | 6.56 |
| Cc1ccc(C2CSCCN2C(=O)c2ccc(C(N)=O)cc2)o1 (centres undefined) | -2.12 |
| CN(Cc1ccc(Cl)s1)C(=O)c1cccc(OCC(N)=O)c1 | -1.61 |
| Cc1ccccc1-c1cc(NC(=O)CC(C)C)n(CCO)n1 | 7.47 |
| CN1C(=O)C(c2cccnc2)CC12CCN(CCO)CC2 (centres undefined) | 3.55 |
| O=C(c1ccncc1F)N1CCc2ncnc(-c3ccncc3)c2CC1 | 2.75 |
| CCc1nn(C)c(Cl)c1CN1CCC(Cc2nncn2C)CC1 | -1.52 |
| COc1cccc2c(=O)n(Cc3cc(C4CC4)[nH]n3)cnc12 | 3.76 |
| CCN1CCCC(c2c(-c3ccccc3)ncn2CCCO)C1 (centres undefined) | -3.41 |
| Cc1ccc(OCCN(C)C(=O)CCCC(N)=O)c(C)c1 | 1.47 |
| CN(Cc1nncn1C)c1nccc(C2CCCC2)n1 | -1.14 |
| Cc1cnn(-c2cncc(C(N)=O)c2)c1 | 3.04 |
| CNc1nc(N2CCC3(CCCNC3=O)C2)nc2c1CCC2 (centres undefined) | -4.95 |
| CCc1cc(N(C)Cc2c(C)nn(C)c2C)n2nccc2n1 | 0.613 |
| CCCn1ccnc1CN1C[C@@H](NC(C)=O)[C@H](c2ccc(C)cc2)C1 | 1.9 |
| CC(=O)NCc1cc2n(n1)CCN(Cc1cccc(CCN)c1)C2 | -19.5 |

| Compound | cytotoxicity at 10 µM [%] |
| --- | --- |
| COC(=O)NCC(=O)N1CCC(c2nc3cc(F)ccc3[nH]2)CC1 | 3.67 |
| Cc1ccc(N2Cc3cnn(Cc4ccc(F)cc4)c3C2)nn1 | 0.209 |
| CN(C)C(=O)CCCNc1ncc2c(n1)CCN2c1ccccc1 | 2.29 |
| Cc1cc(N2CCC(O)(CN(C)C)C2)c2cc3c(cc2n1)OCO3 (centres undefined) | 45.4 |
| Cc1cnc(C)c(N2CCN(Cc3ccc(-c4cc[nH]n4)o3)CC2)n1 | -5.01 |
| CCS(=O)(=O)N1CCC(NC(=O)c2cc(C(C)C)ccc2O)CC1 | -5.16 |
| Cc1cnn(CC2CCCCN2Cc2cnc(C)s2)c1 (centres undefined) | -11.3 |
| COC1CCN(C(=O)Cc2csc(-c3ccc(F)cc3)n2)CC1 | -6.16 |
| CC(C)c1nc(C2CCCN(C(=O)Cn3ccccc3=O)C2)no1 (centres undefined) | -16.3 |
| Cc1cc(NC(=O)CNC2CCc3nc(C(C)C)nn3C2)no1 (centres undefined) | -3.87 |
| CC(C)N(CC(N)=O)Cc1csc(C(C)(C)C)n1 | -5.13 |
| CCN(CC)C(=O)C1CCCN1C(=O)c1cccc(-n2cnnn2)c1 (centres undefined) | -14.9 |
| Cc1noc(C(C)C)c1C(=O)NCC(c1ccccc1)N(C)C (centres undefined) | -7.72 |
| COc1ccc(CCC(=O)N2CCCC(n3cncn3)C2)cc1 (centres undefined) | -21 |
| CC(O)CN1CCN(C(=O)c2ccn(-c3ccc(F)cc3)n2)CC1 (centres undefined) | -6.11 |
| CN(C)c1cc(CNC(=O)c2ccccc2Cl)ccn1 | -8.28 |
| N#CC1CCN(C(=O)NCCc2ccc(Cl)s2)CC1 | -16.1 |
| CNC(=O)CN1CCN(C(=O)c2ccn(C)c(=O)c2)CC1 | -16 |
| CCn1cnnc1CNC(=O)c1cc(Cl)c(I)cc1OC | -14.4 |
| CCCn1nc2c(cc1=O)CN(CCN1CCCC1=O)CC2 | -11.6 |
| c1ccc(-c2nc(CN3CCCC(Cn4cncn4)C3)cs2)cc1 (centres undefined) | -9.53 |
| Cc1ccc(-c2nc(CN3CCCC(Cn4cncn4)C3)cs2)o1 (centres undefined) | -22.2 |

| Compound | cytotoxicity at 10 µM [%] |
| --- | --- |
| CCOc1ncccc1CNC(=O)c1cc(C)on1 | -19 |
| CNS(=O)(=O)c1ccc(C(=O)NCCc2ccccn2)cc1 | -3.81 |
| COCCc1noc(CN2CCN(CC(O)c3ccccc3)CC2)n1 (centres undefined) | 2.67 |
| CC(O)CN1CCC(CNCc2c[nH]nc2C(C)(C)C)CC1 (centres undefined) | -8.55 |
| Cn1cccc1C(=O)N1CCc2c(CNS(C)(=O)=O)cncc2C1 | 4.68 |
| CNc1cc(C2CCCN2C(=O)c2ccc(=O)[nH]n2)ccn1 (centres undefined) | -5.04 |
| O=C(c1ccncc1)N1CCCC2(CCN(c3cccnc3)C2=O)C1 (centres undefined) | -131 |
| c1ccc(Cn2cc3c(n2)C(CNCC2CCOCC2)OCC3)nc1 (centres undefined) | -149 |
| O=C(c1cccnc1)N1CCC[C@]2(C[C@H](Oc3ncccc3F)CO2)C1 | 0.37 |
| Fc1cccnc1O[C@@H]1CN(Cc2ccco2)[C@@H]2CCCO[C@@H]21 | 5.08 |
| Cc1ccc(C(=O)N2C[C@@H]3CCCO[C@@H]3[C@H](N(C)Cc3ccco3)C2)o1 | 5.51 |
| Cc1ccc(CN2CCC3(CCC(C(=O)N(C)C)O3)CC2)o1 (centres undefined) | -2.63 |
| CC(C)NC(=O)N1CCc2ncnc(-c3ccncc3)c2CC1 | -0.736 |
| CC(Cn1ccnc1)NCc1cc(Br)c2c(c1)OCO2 (centres undefined) | 12.9 |
| O=C(c1ccco1)N1C[C@H]2CCCN(Cc3ccncc3)[C@H]2C1 | 0.361 |
| CCCS(=O)(=O)N1C[C@@H](OCc2ccncc2)[C@H]2OCCC[C@H]21 | 5.56 |
| Cc1ccoc1C(=O)N1CC[C@H]2[C@@H]1CCC(=O)N2c1cccnc1 | -70.4 |
| CC1CCN(C(=O)[C@H]2C[C@@H]3CCN(CC4CCOCC4)C[C@H]3O2)CC1 | 5.35 |
| O=C(NC1COC2(CCN(CC3CCC3)CC2)C1)c1ccccn1 (centres undefined) | -1.95 |
| CN1C[C@H]2CC[C@@H](CC1=O)N2C(=O)c1cc2ccccc2[nH]c1=O | -7.66 |
| O=C1C[C@@H]2CC[C@H](CN1)N2c1cc(-c2ccccc2F)nc2ccnn12 | 20.4 |
